Series [1] concerns Rattus norvegicus. Kind of series: Inhibition of the homologous passive cutaneous anaphylaxis (PCA) in rat, administered at a dose of 50 mg/kg intraperitoneally. The series is classed as functional. The following applies: ip, route intraperitoneal. The method, boiled down: (§1)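 Rat anti-DNP-As serum (raised with DNP-coupled ascaris plus killed Bordetella pertussis; titer about 1:256 by 48-h PCA) diluted 20-fold in 0.9% saline, given intradermally as 0.1 mL at three shaved-back sites of normal rats, with saline on the other side. After 48 h, 1.0 mL of 0.25% Evans blue containing 2.0 mg of antigen given iv. Read-out is % inhibition ± SD.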

Series [2] deals with Rattus norvegicus. Kind of series: Inhibition of homologous Passive Cutaneous Anaphylaxis in rat, following 20 mg/kg i.p. administration. The format is functional. Particulars: po, in the assay text read “p.o.” for “i.p.”. The method, boiled down:
as §1

Series [3] has as its system Rattus norvegicus. Kind of series: Inhibitory activity against the homologous Passive Cutaneous Anaphylaxis (PCA) in rat, administered at a dose of 100 mg/kg intraperitoneally. The series is classed as functional. Particulars: ip, route intraperitoneal. The method, boiled down:
as §1

Series [4] is described as follows: Lethal dose (LD50) determined in male ddY mice. The series is classed as toxicity. The following applies: mouse, in vivo. The method, boiled down: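 Acute toxicity by the up-down method, five animals per determination, with LD50 reported in mg/kg.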
Series [5] has as its system Rattus norvegicus. Kind of series: Inhibitory activity against the homologous Passive Cutaneous Anaphylaxis (PCA) in rat, administered at a dose of 50 mg/kg perorally. The series is classed as functional. The following applies: route oral. The method, boiled down:
as §1

For series [6], the system named is Rattus norvegicus. The series is described as follows: Inhibitory activity against the homologous Passive Cutaneous Anaphylaxis (PCA) in rat, administered at a dose of 20 mg/kg perorally. The series is classed as functional. Particulars: route oral. The method, boiled down:
as §1

The structures appear in SMILES notation.

For the molecule `C[S+](C)CCC(=O)Nc1ccc(Cl)cc1`, the inhibition in vivo (as a rule, the relative decrease from the control value, in per cent) at 50 mg/kg in the series on Rattus norvegicus [1] was found to be 0.3%. Moreover, the inhibition in vivo at 20 mg/kg with Rattus norvegicus [2] is -0.2%.
Consider `C[S+](C)CCC(N)=O`, for which, in the series on Rattus norvegicus [1], the inhibition in vivo at 50 mg/kg was 2.4%. The inhibition in vivo at 100 mg/kg with Rattus norvegicus [3] was 13.7%.
As for `CC(O)COc1ccc(NC(=O)CC[S+](C)C)cc1.Cc1ccc(S(=O)(=O)[O-])cc1` (centres undefined), in series [4], the LD50 (commonly the dose expected to kill half of the subjects tested) was found to be 495 mg/kg.
As to `CCOCC(COc1ccccc1NC(=O)CC[S+](C)C)OC(C)=O` (centres undefined), in the series on Rattus norvegicus [1], the inhibition in vivo at 50 mg/kg is 20%. In the series with Rattus norvegicus [2], the inhibition in vivo at 20 mg/kg is -2%.
Consider `CCOCC(COc1ccc(NC(=O)CC[S+](C)C)cc1)OCC` (centres undefined), for which the inhibition in vivo at 50 mg/kg in the series with Rattus norvegicus [1] was determined as 5.1%. Also, the inhibition in vivo at 20 mg/kg in the series with Rattus norvegicus [2] was determined as 0.1%.
`CCOCC(COc1ccc(NC(=O)CC[S+](C)C)cc1)OC(C)=O` (centres undefined): in the series on Rattus norvegicus [1], the inhibition in vivo at 50 mg/kg stood at 30.2%. In addition, the inhibition in vivo at 20 mg/kg with Rattus norvegicus [2] turned out to be 35.1%.
In series [4], `C[S+](C)CCC(=O)Nc1ccc(OCCCO)cc1.Cc1ccc(S(=O)(=O)[O-])cc1` had a median lethal dose (LD50) of 324 mg/kg.
For `CCCCOCC(O)COc1ccc(NC(=O)CC[S+](C)C)cc1` (centres undefined), in the series with Rattus norvegicus [1], the inhibition in vivo at 50 mg/kg was 4.4%. Moreover, the inhibition in vivo at 20 mg/kg with Rattus norvegicus [2] is 7.9%.
Consider `CCCOCC(O)COc1ccc(NC(=O)CC[S+](C)C)cc1` (centres undefined), for which the inhibition in vivo at 50 mg/kg in the series on Rattus norvegicus [1] is 13.8%. The inhibition in vivo at 20 mg/kg in the series with Rattus norvegicus [2] stood at 16.3%.
For the molecule `C[S+](C)CCC(=O)Nc1ccc(CC(=O)O)cc1`, the inhibition in vivo at 50 mg/kg in the series on Rattus norvegicus [1] is 25.5%. The inhibition in vivo at 20 mg/kg with Rattus norvegicus [2] came to 14.9%.
In the case of `C[S+](C)CCC(=O)NC1CCCCC1`, the inhibition in vivo at 50 mg/kg with Rattus norvegicus [1] is 9%. Moreover, in the series on Rattus norvegicus [3], the inhibition in vivo at 100 mg/kg came to 17%.
`CC(=O)c1ccc(NC(=O)CC[S+](C)C)cc1`: in the series on Rattus norvegicus [1], the inhibition in vivo at 50 mg/kg was found to be 25.1%. Also, the inhibition in vivo at 20 mg/kg with Rattus norvegicus [2] amounted to 9%.
As to `Cc1ccc(NC(=O)CC[S+](C)C)cc1`, the inhibition in vivo at 50 mg/kg in the series with Rattus norvegicus [1] was 22%. Also, in the series on Rattus norvegicus [2], the inhibition in vivo at 20 mg/kg amounted to 18.9%.
In the case of `C[S+](C)CCC(=O)Nc1ccccc1`, the inhibition in vivo at 50 mg/kg with Rattus norvegicus [1] is -8.3%. In the series on Rattus norvegicus [3], the inhibition in vivo at 100 mg/kg came to 27.1%.
Turning to `COCC(COc1ccc(NC(=O)CC[S+](C)C)cc1)OC` (centres undefined), the inhibition in vivo at 50 mg/kg with Rattus norvegicus [1] stood at 10.5%. Moreover, the inhibition in vivo at 20 mg/kg in the series on Rattus norvegicus [2] worked out at 17.9%.
The like results for `CCOCC(O)COc1ccc(NC(=O)CC[S+](C)C)cc1` (centres undefined) [SUPLATAST TOSILATE] were, in that order, 35.5% and 28.9%.
For the molecule `C[S+](C)CCC(=O)Nc1ccc(F)cc1`, in the series on Rattus norvegicus [1], the inhibition in vivo at 50 mg/kg worked out at 1.2%. For the same molecule, the inhibition in vivo at 20 mg/kg in the series on Rattus norvegicus [2] was determined as 4%.
The like results for `C[S+](C)CCC(=O)Nc1ccc(O)cc1` were, in that order, 9.7% and 21.9%.
For the molecule `C[S+](C)CCC(=O)Nc1ccc(OCC(O)COc2ccccc2)cc1` (centres undefined), the inhibition in vivo at 50 mg/kg in the series on Rattus norvegicus [1] is 4.6%. The inhibition in vivo at 20 mg/kg in the series on Rattus norvegicus [2] worked out at 14.4%.
Turning to `C[S+](C)CCC(=O)Nc1ccc(OCC(O)CO)cc1.Cc1ccc(S(=O)(=O)[O-])cc1` (centres undefined), the inhibition in vivo at 50 mg/kg with Rattus norvegicus [1] worked out at 34.9%; in the series on Rattus norvegicus [5], 18.6%. Besides, the inhibition in vivo at 20 mg/kg worked out at 38.7% with Rattus norvegicus [2] and 1.4% in the series on Rattus norvegicus [6]. Also, the LD50 in series [4] was determined as 1040 mg/kg.
As for `CCOCC(COc1cccc(NC(=O)CC[S+](C)C)c1)OC(C)=O` (centres undefined), the inhibition in vivo at 50 mg/kg with Rattus norvegicus [1] was 17.7%. Moreover, the inhibition in vivo at 20 mg/kg in the series on Rattus norvegicus [2] is 18.2%.
For the molecule `C[S+](C)CCC(=O)Nc1ccc(OCC(O)COC2CCCCC2)cc1` (centres undefined), the inhibition in vivo at 50 mg/kg in the series with Rattus norvegicus [1] is -7.4%. Moreover, in the series on Rattus norvegicus [2], the inhibition in vivo at 20 mg/kg is 10.2%.
In the same order, the values of `COCC(O)COc1ccc(NC(=O)CC[S+](C)C)cc1` (centres undefined) are 24.8% and 17.7%.
On to `CCCOc1ccc(NC(=O)CC[S+](C)C)cc1.Cc1ccc(S(=O)(=O)[O-])cc1`, for which, in the series with Rattus norvegicus [1], the inhibition in vivo at 50 mg/kg was 29.8%. Further, in the series with Rattus norvegicus [2], the inhibition in vivo at 20 mg/kg amounted to 13.8%. In series [4], this molecule returned an LD50 of 97 mg/kg.
Take `C[S+](C)CCC(=O)Nc1ccc(C(F)(F)F)cc1`: the inhibition in vivo at 50 mg/kg in the series with Rattus norvegicus [1] was -10.3%. For the same molecule, the inhibition in vivo at 20 mg/kg in the series with Rattus norvegicus [2] is -7.8%.
For the molecule `COc1ccc(NC(=O)CC[S+](C)C)cc1`, the inhibition in vivo at 50 mg/kg with Rattus norvegicus [1] is 17.4%. Also, the inhibition in vivo at 20 mg/kg with Rattus norvegicus [2] was -4.4%.
